According to ChEMBL document CHEMBL1125903, “New derivatives of kanamycin B obtained by modifications and substitutions in position 6". 1. Synthesis and microbiological evaluation” (1991):
≈ marks a conversion by molar mass, not a printed value.

Columns and labels:
Bacillus subtilis = assay: Minimum inhibitory concentration measured against Bacillus subtilis (ATCC 6633); assay type: functional
Procedure, shortened: (§1)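 Agar dilution MIC on Mueller-Hinton agar supplemented with CaCl2 and MgCl2 (NCCLS standards), 2-fold dilutions. Compounds tested as sulfate salts dissolved in sterile water; values expressed in mg/L of free base, with base content determined by 1H NMR. Spots of 10^4-10^5 CFU applied by multipoint inoculator. Growth read visually after 24 h at 37 °C.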

Citrobacter freundii = assay: Minimum inhibitory concentration measured against Citrobacter freundii (ATCC 8090); assay type: functional; procedure, shortened: as §1
Enterobacter cloacae = assay: Minimum inhibitory concentration measured against Enterobacter cloacae (ATCC 23355); assay type: functional; procedure, shortened: as §1
Escherichia coli = assay: Minimum inhibitory concentration measured against Escherichia coli (ATCC 25922); assay type: functional; procedure, shortened: as §1
Klebsiella aerogenes = assay: Minimum inhibitory concentration measured against Enterobacter aerogenes (ATCC 13048); assay type: functional; procedure, shortened: as §1
Klebsiella pneumoniae = assay: Minimum inhibitory concentration measured against Klebsiella pneumoniae (ATCC 13883); assay type: functional; procedure, shortened: as §1
Pseudomonas aeruginosa = assay: Minimum inhibitory concentration measured against Pseudomonas aeruginosa (NCTC 10701); assay type: functional; procedure, shortened: as §1
Proteus vulgaris = assay: Minimum inhibitory concentration measured against Proteus vulgaris (ATCC 13315); assay type: functional; procedure, shortened: as §1
Salmonella typhimurium = assay: Minimum inhibitory concentration measured against Salmonella Typhimurium (ATCC 14028); assay type: functional, Salmonella enterica subsp. enterica serovar Typhimurium; details: Salmonella enterica; procedure, shortened: as §1
Serratia marcescens [1] = assay: Minimum inhibitory concentration measured against Serratia marcescens (ATCC 8100); assay type: functional; procedure, shortened: as §1
[2] = tested on: Staphylococcus epidermidis; assay: Minimum inhibitory concentration measured against Staphylococcus epidermidis (ATCC 12228); assay type: functional; procedure, shortened: as §1
Enterococcus faecalis = assay: Minimum inhibitory concentration measured against […] faecalis (ATCC 19431); assay type: functional; procedure, shortened: as §1
Staphylococcus aureus = assay: Minimum inhibitory concentration measured against Staphylococcus aureus (ATCC 25923); assay type: functional; procedure, shortened: as §1
Serratia marcescens [3] = assay: Minimum inhibitory concentration measured against CDC 87457 strain; assay type: functional; procedure, shortened: as §1

SMILES | MIC (Bacillus subtilis) | MIC (Citrobacter freundii) | MIC (Enterobacter cloacae) | MIC (Escherichia coli) | MIC (Klebsiella aerogenes) | MIC (Klebsiella pneumoniae) | MIC (Pseudomonas aeruginosa) | MIC (Proteus vulgaris) | MIC (Salmonella typhimurium) | MIC (Serratia marcescens [1]) | MIC [2] | MIC (Enterococcus faecalis) | MIC (Staphylococcus aureus) | MIC (Serratia marcescens [3])
CCCCCC(=O)N(CCCC)CC1OC(OC2C(NC(=O)OC(C)(C)C)CC(NC(=O)OC(C)(C)C)C(OC3OC(CNC(=O)OC(C)(C)C)C(O)C(O)C3NC(=O)OC(C)(C)C)C2O)C(O)C(NC(=O)OC(C)(C)C)C1O (stereo not drawn) | > 64 µg/mL | > 64 µg/mL | 32 µg/mL (≈ 28.1 µM) | > 64 µg/mL | > 64 µg/mL | > 64 µg/mL | > 64 µg/mL | > 64 µg/mL | > 64 µg/mL | > 64 µg/mL | > 64 µg/mL | > 64 µg/mL | > 64 µg/mL | 
CCCSCC1OC(OC2C(NC(=O)OC(C)(C)C)CC(NC(=O)OC(C)(C)C)C(OC3OC(CNC(=O)OC(C)(C)C)C(O)C(O)C3NC(=O)OC(C)(C)C)C2O)C(O)C(NC(=O)OC(C)(C)C)C1O (stereo not drawn) | 4 µg/mL (≈ 3.84 µM) | 1 µg/mL (≈ 0.959 µM) | 0.25 µg/mL (≈ 0.24 µM) | 2 µg/mL (≈ 1.92 µM) | 4 µg/mL (≈ 3.84 µM) | 2 µg/mL (≈ 1.92 µM) | > 64 µg/mL | 1 µg/mL (≈ 0.959 µM) | 8 µg/mL (≈ 7.68 µM) | > 64 µg/mL | 0.25 µg/mL (≈ 0.24 µM) | 8 µg/mL (≈ 7.68 µM) | 1 µg/mL (≈ 0.959 µM) | 
CC(=O)N(C)CC1OC(OC2C(NC(=O)OC(C)(C)C)CC(NC(=O)OC(C)(C)C)C(OC3OC(CNC(=O)OC(C)(C)C)C(O)C(O)C3NC(=O)OC(C)(C)C)C2O)C(O)C(NC(=O)OC(C)(C)C)C1O (stereo not drawn) | 32 µg/mL (≈ 30.8 µM) | 8 µg/mL (≈ 7.7 µM) | 1 µg/mL (≈ 0.962 µM) | 32 µg/mL (≈ 30.8 µM) | 32 µg/mL (≈ 30.8 µM) | 8 µg/mL (≈ 7.7 µM) | > 64 µg/mL | 8 µg/mL (≈ 7.7 µM) | 64 µg/mL (≈ 61.6 µM) | > 64 µg/mL | 2 µg/mL (≈ 1.92 µM) | > 64 µg/mL | 4 µg/mL (≈ 3.85 µM) | 
NC[C@H]1O[C@H](O[C@H]2[C@H](O)[C@@H](O[C@H]3O[C@H](CO)[C@@H](O)[C@H](N)[C@H]3O)[C@H](N)C[C@@H]2N)[C@H](N)[C@@H](O)[C@@H]1O [BEKANAMYCIN] | 0.5 µg/mL (≈ 1.03 µM) | 0.5 µg/mL (≈ 1.03 µM) | 0.25 µg/mL (≈ 0.517 µM) | 1 µg/mL (≈ 2.07 µM) | 0.5 µg/mL (≈ 1.03 µM) | 0.25 µg/mL (≈ 0.517 µM) | 32 µg/mL (≈ 66.2 µM) | 0.25 µg/mL (≈ 0.517 µM) | 1 µg/mL (≈ 2.07 µM) | 1 µg/mL (≈ 2.07 µM) | 0.25 µg/mL (≈ 0.517 µM) | 16 µg/mL (≈ 33.1 µM) | 0.5 µg/mL (≈ 1.03 µM) | 1 µg/mL (≈ 2.07 µM)
